≈ marks a conversion by molar mass, not a printed value.
Columns and labels:
Staphylococcus aureus = assay: Antibacterial activity against Staphylococcus aureus ATCC 29213 after 1 hr by modified CLSI M26-A method; type: functional; conditions: ATCC 29213, 1 h
Summary of the method: (§1)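 Minimum bactericidal or fungicidal concentration (µg/mL) by modified CLSI M26-A: isotonic buffered saline at pH 4 replaces Mueller–Hinton broth because chlorine reacts with broth components, and exposure is shortened from 24 h at 35 °C to 1 h at room temperature.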

Candida albicans = assay: Antifungal activity against Candida albicans ATCC 10231 after 1 hr by modified CLSI M26-A method; type: functional; conditions: ATCC 10231, 1 h; summary of the method: as §1
Escherichia coli = assay: Antibacterial activity against Escherichia coli ATCC 25922 after 1 hr by modified CLSI M26-A method; type: functional; conditions: ATCC 25922, 1 h; summary of the method: as §1
[1] = Stability of the compound assessed as half life in aqueous buffer at 40 degC

Row | Structure (SMILES) | MBC (Staphylococcus aureus) [µg/mL] | MFC (Candida albicans) [µg/mL] | MBC (Escherichia coli) [µg/mL] | half-life [1] [days]
1 | CC1(C)CS(=O)(=O)CC(C)(C)N1Cl | 1 (≈ 4.43 µM) | 128 (≈ 567 µM) | 2 (≈ 8.86 µM) | > 113
2 | CC1(C)C(=O)N(CCCS(=O)(=O)[O-])C(=O)N1Cl.[Na+] | 32 | > 256 | 16 | > 14
3 | CC1(C)CC([N+](C)(C)C)CC(C)(C)N1Cl.[Cl-] | 8 | 256 | 16 | 28
4 | CC1(C)C(=O)N(CCCS(=O)(=O)[O-])C(C)(C)N1Cl.[Na+] | 16 | 16 | 4 | > 249
5 | CC1(C)C(=O)N(CCS(=O)(=O)CCCS(=O)(=O)[O-])C(=O)N1Cl.[Cs+] | > 256 | > 256 | 256 | > 7
6 | CC1(C)CN(CCS(=O)(=O)[O-])C(=O)N1Cl.[Na+] | 64 | > 256 | 32 | > 92
7 | CC1(C)C(=O)N(CCS(=O)(=O)[O-])CC(=O)N1Cl.[Na+] | 128 | > 256 | 128 | 90
8 | CC1(C)C(=O)N(CCCCO)C(C)(C)N1Cl | 2 (≈ 8.04 µM) | 256 (≈ 1030 µM) | 2 (≈ 8.04 µM) | > 92
9 | CC1(C)C(=O)N(CCS(=O)(=O)[O-])C(=O)C(C)(C)N1Cl.[Na+] | 128 | > 256 | 128 | 90
10 | CC1(C)C(=O)N(CCCCC[N+](C)(C)C)C(C)(C)N1Cl.[Cl-] | 2 | 16 | 2 | > 160
11 | CC1(C)CN(CCS(=O)(=O)CCCS(=O)(=O)[O-])C(=O)N1Cl.[Cs+] | 32 | – | 64 | > 112
12 | CC1(C)C(=O)N(CCC[N+](C)(C)C)C(C)(C)N1Cl.[Cl-] | 2 | 32 | 4 | 111
13 | CN1C(=O)N(Cl)C(C)(C[N+](C)(C)C)C1=O.[Cl-] (stereo not drawn) | 64 | > 256 | 16 | 5
14 | CC1(C)C(=O)N(CC[n+]2ccccc2)C(=O)N1Cl.[Cl-] | – | – | – | 4
15 | CC1(C)C(=O)N(CCS(=O)(=O)[O-])C(=O)N1Cl.[Na+] | 128 | 128 | 128 | 65
16 | CC1(C)C(=O)N(CCC[N+](C)(C)C)C(=O)N1Cl.[Cl-] | > 128 | > 1020 | 128 | 4
17 | CC1(C)CN(CCO)C(=O)C(C)(C)N1Cl | 2 (≈ 8.52 µM) | 8 (≈ 34.1 µM) | 1 (≈ 4.26 µM) | –
18 | CC1(C)C(=O)N(CCCCC[N+](C)(C)C)C(=O)N1Cl.[Cl-] | 128 | > 1020 | 128 | 22
19 | CN1CC(C)(CO)N(Cl)C1=O (stereo not drawn) | 16 (≈ 89.6 µM) | 8 (≈ 44.8 µM) | 16 (≈ 89.6 µM) | > 58
20 | CC1(C)CC(CCO)OC(=O)N1Cl (stereo not drawn) | – | – | – | > 14
21 | CC1(C)C(=O)N(CCCCS(=O)(=O)[O-])C(C)(C)N1Cl.[Na+] | 8 | 32 | 16 | > 84
22 | CC1(C)CC(=O)CC(C)(C)N1Cl | 2 (≈ 10.5 µM) | 32 (≈ 169 µM) | 1 (≈ 5.27 µM) | < 1
23 | CC1(C)CC(O)CC(C)(C)N1Cl | 4 (≈ 20.9 µM) | 32 (≈ 167 µM) | 1 (≈ 5.22 µM) | 32
24 | CC(=O)[O-].CC1(C)CN(CC[N+](C)(C)C)C(=O)N1Cl | 128 | – | 512 | 126
25 | CC1(C)C(=O)N(CCO)CC(=O)N1Cl | – | – | – | < 1

Source: ChEMBL document CHEMBL1770092, “Novel N-chloroheterocyclic antimicrobials” (Bioorg Med Chem Lett, 2011)
